The test system of data set [1] is Mycobacterium tuberculosis. Nature of the data set: fT>MIC for >= 1 log reduction in CFU count in Mycobacterium tuberculosis H37Rv in using simulated dose of at 400 mg assessed as time during compound concentration exceeds MIC of 0.06250 ug/ml assuming 15% unbound compound concentration by one compartment human pharmacokinetic model. It counts as functional. The gist of the method: (§1)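 A one-compartment PK model was fitted to human data to get median parameters. It simulated steady-state total and free concentrations for 100, 200 or 400 mg once daily, assuming 5, 7, 10 or 15% unbound drug. Free T>MIC was computed against MICs of 0.03125–0.25 µg/ml and compared with the mouse-derived T>MIC target for 1-log10 kill.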

Data set [2] concerns Mycobacterium tuberculosis. Nature of the data set: fT>MIC for >= 1 log reduction in CFU count in Mycobacterium tuberculosis H37Rv in using simulated dose of at 200 mg assessed as time during compound concentration exceeds MIC of 0.25000 ug/ml assuming 7% unbound compound concentration by one compartment human pharmacokinetic model. It counts as functional. The gist of the method: as §1

In data set [3] the test system is Mycobacterium tuberculosis. Nature of the data set: fT>MIC for >= 1 log reduction in CFU count in Mycobacterium tuberculosis H37Rv in using simulated dose of at 400 mg assessed as time during compound concentration exceeds MIC of 0.12500 ug/ml assuming 7% unbound compound concentration by one compartment human pharmacokinetic model. It counts as functional. The gist of the method:
(§2)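 Human steady-state simulation: one-compartment PK model fitted to patient data, chosen by AIC. Median PK parameters used to simulate total and free concentrations, assuming 5, 7, 10 or 15% unbound, for 100, 200 and 400 mg once daily. Free levels compared with MICs of 0.03125 to 0.25 µg/ml to give %T>MIC; T>MIC is the cumulative percentage of the dosing interval above MIC.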

The test system of data set [4] is Mycobacterium tuberculosis. Nature of the data set: fT>MIC for >= 1 log reduction in CFU count in Mycobacterium tuberculosis H37Rv in using simulated dose of at 100 mg assessed as time during compound concentration exceeds MIC of 0.12500 ug/ml assuming 7% unbound compound concentration by one compartment human pharmacokinetic model. It counts as functional. The gist of the method: as §1

Data set [5] has as its system Mycobacterium tuberculosis. Nature of the data set: fT>MIC for >= 1 log reduction in CFU count in Mycobacterium tuberculosis H37Rv in using simulated dose of at 100 mg assessed as time during compound concentration exceeds MIC of 0.25000 ug/ml assuming 15% unbound compound concentration by one compartment human pharmacokinetic model. It counts as functional. The gist of the method:
as §1

The subject of data set [6] is Mycobacterium tuberculosis. Nature of the data set: fT>MIC for >= 1 log reduction in CFU count in Mycobacterium tuberculosis H37Rv in using simulated dose of at 400 mg assessed as time during compound concentration exceeds MIC of 0.12500 ug/ml assuming 5% unbound compound concentration by one compartment human pharmacokinetic model. It counts as functional. The gist of the method: as §2

The test system of data set [7] is Mycobacterium tuberculosis. Nature of the data set: fT>MIC for >= 1 log reduction in CFU count in Mycobacterium tuberculosis H37Rv in using simulated dose of at 100 mg assessed as time during compound concentration exceeds MIC of 0.12500 ug/ml assuming 10% unbound compound concentration by one compartment human pharmacokinetic model. It counts as functional. In short, it runs like this:
as §1

The test system of data set [8] is Mycobacterium tuberculosis. Nature of the data set: fT>MIC for >= 1 log reduction in CFU count in Mycobacterium tuberculosis H37Rv in using simulated dose of at 400 mg assessed as time during compound concentration exceeds MIC of 0.25000 ug/ml assuming 7% unbound compound concentration by one compartment human pharmacokinetic model. It counts as functional. The gist of the method:
as §2

In data set [9] the test system is Mycobacterium tuberculosis. Nature of the data set: fT>MIC for >= 1 log reduction in CFU count in Mycobacterium tuberculosis H37Rv in using simulated dose of at 400 mg assessed as time during compound concentration exceeds MIC of 0.03125 ug/ml assuming 10% unbound compound concentration by one compartment human pharmacokinetic model. It counts as functional. The gist of the method: as §1

The test system of data set [10] is Mycobacterium tuberculosis. Nature of the data set: fT>MIC for >= 1 log reduction in CFU count in Mycobacterium tuberculosis H37Rv in using simulated dose of at 400 mg assessed as time during compound concentration exceeds MIC of 0.03125 ug/ml assuming 5% unbound compound concentration by one compartment human pharmacokinetic model. It counts as functional. In short, it runs like this: as §1

The subject of data set [11] is Mycobacterium tuberculosis. Nature of the data set: fT>MIC for >= 1 log reduction in CFU count in Mycobacterium tuberculosis H37Rv in using simulated dose of at 200 mg assessed as time during compound concentration exceeds MIC of 0.06250 ug/ml assuming 15% unbound compound concentration by one compartment human pharmacokinetic model. It counts as functional. In short, it runs like this: as §1

For data set [12], the system named is Mycobacterium tuberculosis. Nature of the data set: fT>MIC for >= 1 log reduction in CFU count in Mycobacterium tuberculosis H37Rv in using simulated dose of at 200 mg assessed as time during compound concentration exceeds MIC of 0.06250 ug/ml assuming 7% unbound compound concentration by one compartment human pharmacokinetic model. It counts as functional. In short, it runs like this: as §1

The nature of data set [13]: Tmax in BALB/c mouse up to 1456 mg/kg, po administered as single dose. As to conditions: in vivo. It counts as ADME, organism-based. More on the design: route oral. The gist of the method: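 Uninfected 6-week female BALB/c mice received single oral gavage doses of 3–1,458 mg/kg as a cyclodextrin-micelle suspension. Three mice per time point were bled by cardiac puncture under isoflurane at 0.5–120 h. Serum levels were measured by validated HPLC-UV (standards 0.20–50 µg/ml).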

In data set [14] the test system is Mycobacterium tuberculosis. Nature of the data set: fT>MIC for >= 1 log reduction in CFU count in Mycobacterium tuberculosis H37Rv in using simulated dose of at 200 mg assessed as time during compound concentration exceeds MIC of 0.03125 ug/ml assuming 5% unbound compound concentration by one compartment human pharmacokinetic model. It counts as functional. In short, it runs like this: as §1

A short description of data set [15]: AUC (0 to t) in mouse at 100 or 50 mg/kg, po administered as single dose. It counts as ADME, organism-based. More on the design: dose 50 mg/kg, route oral. As to conditions: plasma.
For data set [16], the system named is Mycobacterium tuberculosis. Nature of the data set: fT>MIC for >= 1 log reduction in CFU count in Mycobacterium tuberculosis H37Rv in using simulated dose of at 400 mg assessed as time during compound concentration exceeds MIC of 0.03125 ug/ml assuming 15% unbound compound concentration by one compartment human pharmacokinetic model. It counts as functional. The gist of the method:
as §1

Data set [17] in a line: Cmax in mouse at 100 or 50 mg/kg, po administered as single dose. It counts as ADME, organism-based. More on the design: dose 50 mg/kg, route oral. As to conditions: in vivo.
Data set [18] has as its system Mycobacterium tuberculosis. Nature of the data set: fT>MIC for >= 1 log reduction in CFU count in Mycobacterium tuberculosis H37Rv in using simulated dose of at 100 mg assessed as time during compound concentration exceeds MIC of 0.06250 ug/ml assuming 10% unbound compound concentration by one compartment human pharmacokinetic model. It counts as functional. The gist of the method: as §1

The subject of data set [19] is Mycobacterium tuberculosis. Nature of the data set: fT>MIC for >= 1 log reduction in CFU count in Mycobacterium tuberculosis H37Rv in using simulated dose of at 400 mg assessed as time during compound concentration exceeds MIC of 0.25000 ug/ml assuming 15% unbound compound concentration by one compartment human pharmacokinetic model. It counts as functional. The gist of the method: as §2

Data set [20] concerns Mycobacterium tuberculosis. Nature of the data set: fT>MIC for >= 1 log reduction in CFU count in Mycobacterium tuberculosis H37Rv in using simulated dose of at 400 mg assessed as time during compound concentration exceeds MIC of 0.06250 ug/ml assuming 7% unbound compound concentration by one compartment human pharmacokinetic model. It counts as functional. The gist of the method:
as §2

The test system of data set [21] is Mycobacterium tuberculosis. Nature of the data set: Antimicrobial activity against Mycobacterium tuberculosis H37Rv infected in BALB/c mouse assessed as bacteriostatic effect at 12.5 mg/kg, po administered as single dose. More on the design: dose 12.5 mg/kg. It counts as functional, organism-based.
The subject of data set [22] is Mycobacterium tuberculosis. Nature of the data set: fT>MIC for >= 1 log reduction in CFU count in Mycobacterium tuberculosis H37Rv in using simulated dose of at 200 mg assessed as time during compound concentration exceeds MIC of 0.03125 ug/ml assuming 15% unbound compound concentration by one compartment human pharmacokinetic model. It counts as functional. In short, it runs like this: as §1

Each structure is given as a SMILES string. Active and inactive are the calls of the source. The rule behind the calls is not given here.

Regarding `O=[N+]([O-])c1cn2c(n1)OC[C@@H](OCc1ccc(OC(F)(F)F)cc1)C2` [PRETOMANID], the “fT>MIC” value in [1] was 100%; in data set [2] it was 0%; in data set [3] it was 67%; in data set [4], 0%; in data set [5], 0%; in data set [6], 46%. Also, the “fT>MIC” value is 0% in data set [7]; 4% in [8]; 100% in data set [9]; 100% in data set [10]; 100% in data set [11]; 67% in data set [12]. The “fT>MIC” value was 100% in [14]; 100% in data set [16]; 46% in data set [18]; 67% in data set [19]; 100% in data set [20]; 100% in [22]. Moreover, the Tmax – broadly, the time at which the peak concentration occurs – in [13] was 4 h. Besides, the AUC(0-t) – broadly, exposure summed from dosing to a finite time, without extrapolation to infinity – in data set [15] was 70400 ng·h/mL. For the same compound, in data set [17], the concentration peaked (Cmax) at 3800 ng/mL. Further, the result in data set [21] was Active.
